A selection: hits, their analogues and other compounds. The true share with any hit is near 2.5%.
NTR1 ag: agonists of human neurotensin receptor NTR1 | NTR1-U2OS beta-arrestin-GFP spot imaging, agonist mode | activation, % at 20 µM | actives 0.17% (n = 330,000);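 active = activation at or above 40% of the spot to cytoplasm intensity ratio, with at least 20 cells analyzed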
Target sequence (P30989 whole entry, looked up): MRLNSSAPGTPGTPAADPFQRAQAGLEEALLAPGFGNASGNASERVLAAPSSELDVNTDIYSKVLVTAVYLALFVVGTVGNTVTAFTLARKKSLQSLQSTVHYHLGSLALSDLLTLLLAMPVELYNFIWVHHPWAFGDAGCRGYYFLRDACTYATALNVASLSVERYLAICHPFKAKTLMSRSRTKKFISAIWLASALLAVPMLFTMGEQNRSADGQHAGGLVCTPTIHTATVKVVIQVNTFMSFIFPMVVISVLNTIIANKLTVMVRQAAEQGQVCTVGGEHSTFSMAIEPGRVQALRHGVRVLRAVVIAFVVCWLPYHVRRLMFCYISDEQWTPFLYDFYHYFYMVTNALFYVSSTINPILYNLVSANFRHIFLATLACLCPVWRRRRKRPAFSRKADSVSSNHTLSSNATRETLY
MC4R antagonist: antagonists of human melanocortin 4 receptor (MC4R) | actives 0.48% (n = 360,000) | inhibition, % at 6.5 µM | MC4R-expressing cells, MTII-stimulated cAMP, LANCE TR-FRET | P32245;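 active = inhibition above its plate's cutoff, the mean of tested wells on that plate plus 3 SD, cut at about 29% in these data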
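Assay system: human MC4R-expressing U2OS cells; reagent: Melanotan II stimulation of cells; dosing: 6.5 µM single dose; timing: compound 30 min, challenge 1 h, detection 1 h; signal: TR-FRET cAMP assay; replicates: one well per compound, no replicates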
PG9 binder: binds the HIV-1 gp120 antibody PG9 | TR-FRET gp120-PG9 antibody binding | inhibition, % at 6.7 µM | actives 0.43% (n = 360,000) | AID 624416; in the data active = inhibition above about 8.5%
MC4R barr agon: agonists of human melanocortin 4 receptor (MC4R) beta-arrestin. P32245. U2OS MC4R beta-arrestin complementation, luminescence; percent of melanotan II response, DMSO zero. activation, % at 8.9 µM. actives 0.98% (n = 360,000). AID 540308;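 active = activation above a per-plate cutoff, the mean activation of sample wells on that plate plus 3 SD, cut at about 8% in these data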
Rev-erbA mod: modulates human Rev-erb alpha binding to DNA. P20393. Rev-erbα–FITC-DNA binding, fluorescence polarization, 90 min. activity, % at 10 µM. actives 0.79% (n = 370,000). AID 1259318;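 active = activity above about 14%, limit read from the data; passing the limit was not always enough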
U2OS cAMP counter: counter-screen for MC4R antagonists: nonselective cAMP signaling inhibitors; actives 26% (n = 1,600); inhibition, % at 6.5 µM; parental U2OS, forskolin cAMP, LANCE TR-FRET; shares compounds with MC4R antagonist;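 active = mean inhibition over triplicates above the low-control well mean plus 3 SD, set per campaign, cut at about 13% in these data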;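 also: signal is single emission at 671 nm which falls as cellular cAMP rises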
MC4R antag conf: human MC4R cAMP antagonism confirmation | shares compounds with MC4R antagonist | MC4R-expressing cells, MTII-stimulated cAMP, TR-FRET | inhibition, % at 6.5 µM | actives 27% (n = 1,600) | AID 602195; in the data active = inhibition above about 29%
Numbers stand for hits; i = inactive; nt = not tested or not shown.

SMILES | NTR1 ag | MC4R antagonist | PG9 binder | MC4R barr agon | Rev-erbA mod | U2OS cAMP counter | MC4R antag conf
CC(C)C[C@@H]1COc2cc(Br)ccc2S(=O)(=O)N1Cc1cn(Cc2ccccc2)nn1 | nt | nt | nt | nt | i | nt | nt
c1ccc(-c2nnc(OCc3cccnc3)c3ccccc23)cc1 | i | 29 | i | i | i | i | i
Cc1cccc(C)c1OCC(=O)Nc1cccc(-c2nnc(-c3ccccc3)o2)c1 | i | i | i | i | i | nt | nt
CC(C)(C)C1CCc2c(sc(NC(=O)C3CC=CCC3C(=O)O)c2C#N)C1 (stereo unspecified) | i | 28.8 | i | i | i | i | i
COc1cc2c(cc1NC(=O)COC(=O)CNS(=O)(=O)c1ccc(C)cc1)oc1ccccc12 | i | 30 | i | i | i | i | 41
CCS(=O)(=O)c1ccc2oc(Nc3cccc(OC)c3)nc2c1 | i | 31.1 | i | i | i | i | i
C[C@@]12C(=O)N(Cc3ccccc3)CC(=O)N1[C@H]1c3ccccc3OC[C@@H]1[C@@H]2c1ccccc1 | i | 29.5 | i | i | i | i | i
Cc1ccc(NC(=O)C2CCCC2)cc1Cl | i | i | i | i | i | nt | nt
CCc1ccc(C(C(=O)NCc2ccc(F)cc2)N(C(=O)c2csnn2)C2CC2)cc1 (stereo unspecified) | i | 29 | i | i | i | i | i
COc1ccc(C(C)=O)cc1Cn1c(=O)cc(C)[nH]c1=O | i | 29.8 | i | i | i | i | i
Cc1cc(C)nc(SCc2nnc(SCC(=O)O)n2-c2ccccc2)n1 | i | 31 | i | i | i | i | i
Cc1ccc(-c2cn3cccnc3n2)cc1NC(=O)c1cccs1 | i | 30 | i | i | i | i | i
CC(C)C(=O)Nc1nnc(NC(=S)Nc2ccccc2)s1 | i | i | i | i | i | nt | nt
OC(c1ccccc1)(c1ccccc1)C1CCN(CCCOc2ccc(OC(F)(F)F)cc2)CC1 | nt | nt | nt | nt | i | nt | nt
CCn1c(SCc2ccc(C(C)(C)C)cc2)nnc1-c1ccc(C(C)(C)C)cc1 | nt | nt | nt | nt | i | nt | nt
CC[N+]1(C)CCC(O)(c2ccc(OC)cc2)C(C(=O)c2ccc(OC)cc2)C1 (stereo unspecified) | nt | 29 | i | i | i | 17 | i
CCN(CC)S(=O)(=O)c1ccc(NC(=O)Nc2cccc(C(F)(F)F)c2)cc1 | i | i | i | i | i | nt | nt
O=C(COC(=O)c1ccccc1-n1cnnn1)c1ccccc1 | i | i | i | i | i | nt | nt
COc1ccc2c(=O)c(-c3cnn(-c4ccccc4)c3)c(C)oc2c1 | i | i | i | i | i | nt | nt
CC1C/C(=C/c2ccncc2)C(=O)/C(=C/c2ccncc2)C1 (stereo unspecified) | i | 31 | i | i | i | 29 | 30
O=C(O)c1ccc2c(c1)SC1=NS(=O)(=O)CCN12 | i | 29 | i | i | i | 20 | i
CC(C)[C@H](N)C(=O)N[C@H](C(=O)N1CCC2CCN(S(=O)(=O)c3ccccc3)CC21)C(C)C (stereo partly specified) | nt | nt | nt | nt | i | nt | nt
COc1ccc(Oc2c(Cl)cnn(-c3ccc(F)cc3)c2=O)cc1 | i | 58 | i | i | i | 40 | 73
O=C(NC(Nc1nc2ccc([N+](=O)[O-])cc2s1)(C(F)(F)F)C(F)(F)F)c1ccccc1Cl | i | 33 | i | i | i | i | i
CC(C)(C)OC(=O)n1ccc2ccc(-c3ccc4cc[nH]c4c3)cc21 | nt | nt | nt | nt | i | nt | nt
SMILES | NTR1 ag | MC4R antagonist | PG9 binder | MC4R barr agon | Rev-erbA mod | U2OS cAMP counter | MC4R antag conf
Cc1cccc(Cn2ncc(Cl)c(Cl)c2=O)c1 | i | 37 | i | i | i | 32 | 50
COc1cc(C(=O)OC2CCOC2=O)cc(Cl)c1OC (stereo unspecified) | i | 30 | i | i | i | 16 | 30
COc1ccc(C(=O)N/N=C\C(C)=C\c2ccccc2)cc1OC | i | i | i | i | i | nt | nt
Cc1cccc(CS(=O)(=O)c2ncc(Cl)c(C(=O)NCc3ccccc3)n2)c1 | i | 52.3 | i | i | i | 27.4 | 57.2
Cc1ccc(S(=O)(=O)N2CCCC2C(=O)N2CCc3ccccc3C2)cc1C (stereo unspecified) | nt | nt | nt | nt | i | nt | nt
CCN(C[C@H]1N[C@@](Cc2ccccc2)(C(=O)OC)[C@H]2C(=O)N(Cc3ccccc3)C(=O)[C@@H]12)S(=O)(=O)c1ccc(C(F)(F)F)cc1 | i | 38 | i | i | i | i | i
COc1ccccc1-c1c(C)oc2cc(OCC(=O)OCc3ccccc3)ccc2c1=O | i | 36.6 | i | i | i | 14.4 | 37.8
Cc1ccc(S(=O)(=O)NCC(=O)OCC(=O)NCc2ccc(F)cc2)cc1 | i | 34 | i | i | i | 18 | i
C=CCOc1ccc(C2NC(=S)NC(c3ccccc3)=C2C(C)=O)cc1OC (stereo unspecified) | i | i | i | i | i | nt | nt
Cc1cc(C(=O)CCl)c(C)n1CCc1ccc(F)cc1 | i | 30.5 | i | i | i | i | 33.3
CCOC(=O)Cc1cc(-c2ccc(OC)cc2)nc2ccc3ccccc3c12 | i | i | i | i | i | nt | nt
O=C1c2ccccc2C(=O)N1SC1CCCCC1 | i | 29 | i | i | i | i | i
CC(C)CN1CCN(C(=O)COC(=O)c2ccc(S(C)(=O)=O)c([N+](=O)[O-])c2)CC1 | nt | 31 | i | i | i | 23 | 41
Cc1cc(C)cc(OC(=O)CS(=O)c2ccc(C(F)(F)F)cc2[N+](=O)[O-])c1 (stereo unspecified) | i | i | i | i | i | nt | nt
O=C(c1ccncc1)N1CCN(c2cc(-c3ccccc3)nc3cc(-c4cccc(Cl)c4)nn23)CC1 | nt | i | i | i | i | nt | nt
CCOC(=O)C1=CCN(S(=O)(=O)c2ccc(Br)cc2)C1c1cccc(F)c1 (stereo unspecified) | nt | nt | i | nt | i | nt | nt
Cc1cc2oc(C(=O)N(Cc3ccccc3)C3CCS(=O)(=O)C3)cc(=O)c2cc1Cl (stereo unspecified) | i | 30.0 | i | i | i | i | i
CCOC(=O)CNC(=O)CSc1nnc(-c2ccccc2)n1CC | nt | nt | nt | nt | i | nt | nt
COc1cc(NC(=O)c2cc3ccccc3cc2O)c(OC)cc1Cl | i | i | i | i | i | nt | nt
O=C(CN1C(=O)c2cccc3cccc1c23)N1CCN(c2ccc(F)cc2)CC1 | i | i | i | i | i | nt | nt
CC(C)(C)S(=O)N1C[C@@H]2CC(=O)C(c3ccccc3)=C2[C@H]1CCO (stereo partly specified) | nt | nt | i | nt | i | nt | nt
C=CCN1[C@@H](Cc2ccccc2)COc2cccc(F)c2S1(=O)=O | nt | nt | nt | nt | i | nt | nt
N#Cc1ccc(Cn2nnc(-c3ccc(N4CCOCC4)cc3)n2)cc1 | nt | nt | nt | nt | i | nt | nt
C[C@@H]1ON(C)[C@H]2C[C@H]3c4[nH]c5c(-c6ccc(C(F)(F)F)cc6)cccc5c4CCN3C(=O)[C@@H]12 | nt | nt | i | nt | i | nt | nt
CC(C)(C)C(=O)COC(=O)CNC(=O)c1ccc(Oc2ccccc2)cc1 | i | 29 | i | i | i | i | i

Assay outcomes as filed in PubChem.
